Reference: ChEMBL document CHEMBL1134320, “Structure of protein tyrosine phosphatase 1B in complex with inhibitors bearing two phosphotyrosine mimetics” (J Med Chem, 2001)
Each block holds one compound with its values, some of them ahead of it.

Assays:
[1] = molecular target: T1, Tyrosine-protein phosphatase non-receptor type 4 (Homo sapiens) (UniProt P29074); experiment: Inhibitory activity against Protein tyrosine phosphatase PTPmeg-1 at 380 uM
T1 sequence (whole entry): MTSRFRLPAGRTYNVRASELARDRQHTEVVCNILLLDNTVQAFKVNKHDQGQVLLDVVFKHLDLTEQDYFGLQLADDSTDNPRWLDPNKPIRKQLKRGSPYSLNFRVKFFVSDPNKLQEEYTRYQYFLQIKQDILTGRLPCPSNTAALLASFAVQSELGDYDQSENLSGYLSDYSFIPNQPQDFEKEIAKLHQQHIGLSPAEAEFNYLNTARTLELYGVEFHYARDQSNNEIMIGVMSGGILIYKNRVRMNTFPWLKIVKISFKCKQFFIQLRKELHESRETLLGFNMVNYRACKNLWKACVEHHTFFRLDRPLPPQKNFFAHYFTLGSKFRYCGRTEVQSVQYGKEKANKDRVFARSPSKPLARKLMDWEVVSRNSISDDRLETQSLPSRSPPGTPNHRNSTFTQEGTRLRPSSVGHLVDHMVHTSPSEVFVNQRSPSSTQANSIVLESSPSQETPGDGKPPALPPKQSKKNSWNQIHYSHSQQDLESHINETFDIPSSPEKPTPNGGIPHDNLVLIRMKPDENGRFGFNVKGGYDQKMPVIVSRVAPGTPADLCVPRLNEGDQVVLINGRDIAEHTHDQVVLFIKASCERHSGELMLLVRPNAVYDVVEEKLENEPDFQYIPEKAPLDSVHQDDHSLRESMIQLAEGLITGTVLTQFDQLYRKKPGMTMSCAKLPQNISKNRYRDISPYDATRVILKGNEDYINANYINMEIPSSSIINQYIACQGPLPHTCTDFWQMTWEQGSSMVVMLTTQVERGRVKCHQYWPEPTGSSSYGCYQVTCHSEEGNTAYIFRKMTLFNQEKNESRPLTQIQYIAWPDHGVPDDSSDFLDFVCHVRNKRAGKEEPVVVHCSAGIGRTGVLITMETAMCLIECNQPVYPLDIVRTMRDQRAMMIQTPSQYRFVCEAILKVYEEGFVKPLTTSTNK
Procedure, shortened: (§1)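 Percent inhibition was measured at the single inhibitor concentration given in the line, using the FDP fluorogenic substrate at about each enzyme's KM. For CDC25a, flag-tagged protein was made in Sf9 cells (moi 5, 27 °C, 72 h) and purified on anti-flag resin to over 80% purity.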

[2] = molecular target: T2, M-phase inducer phosphatase 1 (Homo sapiens) (UniProt P30304); experiment: Inhibitory activity against Protein tyrosine phosphatase cell division cycle 25A at 250 uM
T2 sequence (whole entry): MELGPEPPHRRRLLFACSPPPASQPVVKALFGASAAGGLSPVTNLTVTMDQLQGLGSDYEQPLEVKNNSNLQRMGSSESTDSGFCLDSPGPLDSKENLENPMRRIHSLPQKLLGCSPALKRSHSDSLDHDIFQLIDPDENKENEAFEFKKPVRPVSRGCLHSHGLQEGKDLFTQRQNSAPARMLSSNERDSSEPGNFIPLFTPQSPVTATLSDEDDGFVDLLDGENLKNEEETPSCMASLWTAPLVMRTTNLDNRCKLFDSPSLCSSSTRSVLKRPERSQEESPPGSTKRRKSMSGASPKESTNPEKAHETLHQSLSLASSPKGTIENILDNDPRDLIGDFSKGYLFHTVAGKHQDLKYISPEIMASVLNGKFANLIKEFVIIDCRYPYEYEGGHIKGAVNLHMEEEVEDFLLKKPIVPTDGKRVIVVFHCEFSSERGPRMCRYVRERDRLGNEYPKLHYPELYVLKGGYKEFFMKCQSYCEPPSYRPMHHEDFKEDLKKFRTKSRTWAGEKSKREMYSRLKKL

[3] = molecular target: T1, Tyrosine-protein phosphatase non-receptor type 4 (Homo sapiens); experiment: Inhibitory activity against Protein tyrosine phosphatase PTPmeg-1 at 250 uM; procedure, shortened: as §1
[4] = molecular target: T1, Tyrosine-protein phosphatase non-receptor type 4 (Homo sapiens); experiment: Inhibitory activity against Protein tyrosine phosphatase PTPmeg-1 at 500 uM; procedure, shortened: as §1
[5] = molecular target: T2, M-phase inducer phosphatase 1 (Homo sapiens); experiment: Inhibitory activity against Protein tyrosine phosphatase cell division cycle 25A at 250 uM; procedure, shortened: as §1

inhibition [1]: 30%
Compound: O=P(O)(O)C(F)(F)c1ccc(COc2cccc(OCc3ccc(C(F)(F)P(=O)(O)O)cc3)c2)cc1

inhibition [2]: 16% | inhibition [3]: 9%
Compound: O=P(O)(O)C(F)(F)c1ccc(CCCCc2ccc(C(F)(F)P(=O)(O)O)cc2)cc1

inhibition [4]: 30%
Compound: O=P(O)(O)C(F)(F)c1ccc(COc2ccccc2OCc2ccc(C(F)(F)P(=O)(O)O)cc2)cc1

inhibition [5]: 13% | inhibition [3]: 2%
Compound: O=P(O)(O)C(F)(F)c1ccc(COCCOCc2ccc(C(F)(F)P(=O)(O)O)cc2)cc1
